For 19 compounds, KA and kcat results are on record in ChEMBL document CHEMBL3769403, “Carbonic anhydrase activators: Activation of the β-carbonic anhydrase from Malassezia globosa with amines and amino acids” (Bioorg Med Chem Lett, 2016).

The first test relates to Malassezia globosa. The experiment in a line: Activation of Malassezia globosa beta-carbonic anhydrase incubated for 15 mins prior to testing by stopped flow CO2 hydrase method.
Details: not given
In short, it runs like this:
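Recombinant M. globosa β-CA (12.1 nM in assay; enzymes 10-14 nM) preincubated with activator 15 min at room temperature. CO2 hydration followed 10 s at 25 °C by stopped-flow, phenol red 0.2 mM at 557 nm, 20 mM Tris pH 8.3, 20 mM NaClO4; CO2 0.17-17 mM. Initial velocities from the first 5-10% of at least six traces, uncatalyzed rate subtracted; KA from the competitive steady-state equation; mean of 3 assays.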
With `N[C@@H](Cc1ccc(O)c(O)c1)C(=O)O`, the KA was 8.31 µM.

`NCCc1ccc(O)c(O)c1` displayed a KA of 9.43 µM.

The compound `N[C@H](Cc1ccc(O)c(O)c1)C(=O)O` yielded a KA of 13.7 µM.

Regarding `N[C@H](Cc1c[nH]cn1)C(=O)O`, the KA amounted to 18.1 µM.

The compound `NCCN1CCOCC1` returned a KA of 5.82 µM.

`N[C@@H](Cc1c[nH]c2ccccc12)C(=O)O` registered a KA of 10.1 µM.

`N[C@H](Cc1ccc(O)cc1)C(=O)O` yielded a KA of 25.1 µM.

Regarding `CNC[C@H](O)c1ccc(O)c(O)c1`, the KA came to 0.72 µM.

Consider `N[C@H](Cc1c[nH]c2ccccc12)C(=O)O`, for which the KA was 12.5 µM.

The compound `N[C@@H](Cc1c[nH]cn1)C(=O)O` showed a KA of 29.3 µM.

The compound `NCc1ccccn1` had a KA of 6.12 µM.

The compound `NCCc1c[nH]c2ccc(O)cc12` displayed a KA of 14.2 µM.

For `Nc1ccc(C[C@H](N)C(=O)O)cc1`, the KA was 13.4 µM.

Compound `N[C@@H](Cc1ccccc1)C(=O)O` yielded a KA of 34.1 µM.

The compound `NCCN1CCNCC1` showed a KA of 0.81 µM.

On to `NCCc1c[nH]cn1`, for which the KA was determined as 10.9 µM.

Consider `N[C@@H](Cc1ccc(O)cc1)C(=O)O`, for which the KA was 15.7 µM.

Compound `N[C@H](Cc1ccccc1)C(=O)O` returned a KA of 10.7 µM.

For the compound `NCCc1ccccn1`, the KA turned out to be 7.3 µM.

In a further test the test system is Malassezia globosa. To be noted: 10 uM.
With `NCCc1c[nH]cn1`, the kcat worked out at 18.5 ×10⁵ /s.
